The source of these data is ChEMBL document CHEMBL3351969, “Chalcone based azacarboline analogues as novel antitubulin agents: design, synthesis, biological evaluation and molecular modelling studies” (Eur J Med Chem, 2014).

Structures are written as SMILES. Structures can show the parent of a compound that is named as a salt. The source made the active and inactive calls. No cut-off for these calls is given here.

The test system of test [1] is THP-1. Description: Cytotoxicity against human THP1 cells assessed as growth inhibition at 50 uM after 48 hrs by sulforhodamine B assay. The format is functional. As to conditions: THP-1, 48 h, read-out: GI. The essentials: (§1)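 Single-point SRB screen at 50 µM. Cells were seeded and grown 24 h at 37°C in a CO2 incubator, then exposed to compound in complete medium for 48 h. Cells were fixed with 50% TCA for 1 h at 4°C, water-washed, and stained with 0.4% SRB in 1% acetic acid for 30 min. After 1% TCA washes, dye was dissolved in Tris-HCl (0.01 M, pH 10.4) and OD read at 540 nm.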
Background: The SRB assay estimates cell density from bound dye.

In test [2] the test system is COLO 205. Description: Cytotoxicity against human COLO205 cells assessed as growth inhibition at 50 uM after 48 hrs by sulforhodamine B assay. The format is functional. The note with it: COLO 205, 48 h, read-out: GI. Put shortly: as §1
Test [3] in a line: Cytotoxicity against human HCT116 cells assessed as growth inhibition at 50 uM after 48 hrs by sulforhodamine B assay. It counts as functional. As to conditions: HCT-116, 48 h, read-out: GI. The essentials: as §1
Test [4] has as its system A549. Description: Cytotoxicity against human A549 cells assessed as growth inhibition at 50 uM after 48 hrs by sulforhodamine B assay. The note with it: for inhibition of growth at 50 µM: A549, 48 h, read-out: GI. The format is functional. The essentials:
as §1

The subject of test [5] is THP-1. Description: Cytotoxicity against human THP1 cells assessed as growth inhibition after 48 hrs by sulforhodamine B assay. It counts as functional, cell-based. The note with it: THP-1, 48 h. The essentials:
(§2)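 SRB growth assay with compound dilutions over several concentrations. Cells were pre-grown 24 h at 37°C in a CO2 incubator, then exposed for 48 h. Cells were fixed with 50% TCA (1 h, 4°C) and stained with 0.4% SRB in 1% acetic acid for 30 min. Bound dye was solubilised in 0.01 M Tris-HCl (pH 10.4) and read at 540 nm. Percent inhibition versus untreated (blank-subtracted) was used to calculate IC50.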

Test [6] relates to COLO 205. Description: Cytotoxicity against human COLO205 cells assessed as growth inhibition after 48 hrs by sulforhodamine B assay. It counts as functional, cell-based. The note with it: COLO 205, 48 h. Put shortly: as §2
A short description of test [7]: Cytotoxicity against human HCT116 cells assessed as growth inhibition after 48 hrs by sulforhodamine B assay. It counts as functional, cell-based. The note with it: HCT-116, 48 h. The essentials: as §2
In another test the target is Tubulin. Description: Inhibition of tubulin (unknown origin) polymerization after 1 hr by spectrophotometry. It counts as protein-complex assay, Homo sapiens. Put shortly: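 Kit tubulin (10 mg in 1 mL general tubulin buffer plus 10 µL of 100 mM GTP) was held at 4°C. Compounds came from a 100 µM DMSO stock diluted to 50, 25 and 10 µM (pre-assay dilutions). Compound was pre-warmed in plate wells 2 min at 37°C before adding tubulin diluted in polymerization buffer (general buffer, glycerol buffer, GTP).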

Test [8] concerns THP-1. Description: Disruption of microtubule organization in human THP1 cells at 1 uM after 48 hrs by immunofluorescence technique. It counts as cell-based.
For test [9], the system named is A549. Description: Cytotoxicity against human A549 cells assessed as growth inhibition at 1 uM after 48 hrs by sulforhodamine B assay. As to conditions: A549, 48 h, read-out: GI. It counts as functional.
For test [10], the system named is THP-1. Description: Disruption of microtubule organization in human THP1 cells at 5 uM after 48 hrs by immunofluorescence technique. The format is cell-based. The essentials: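 THP-1 cells were exposed to 1 µM paclitaxel or 5 µM test agent for 48 h, alongside untreated controls. Microtubules and unassembled tubulin were immunostained (green) and DNA was stained with DAPI. Microtubule organisation was examined by confocal microscopy.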

For test [11], the system named is THP-1. Description: Cytotoxicity against human THP1 cells assessed as growth inhibition at 1 uM after 48 hrs by sulforhodamine B assay. As to conditions: THP-1, 48 h, read-out: GI. The format is functional.
In test [12] the test system is COLO 205. Description: Cytotoxicity against human COLO205 cells assessed as growth inhibition at 1 uM after 48 hrs by sulforhodamine B assay. It counts as functional. As to conditions: COLO 205, 48 h, read-out: GI.
Test [13] can be described thus: Cytotoxicity against human HCT116 cells assessed as growth inhibition at 1 uM after 48 hrs by sulforhodamine B assay. It counts as functional. The note with it: HCT-116, 48 h, read-out: GI.

Usually IC50 stands for the midpoint of a concentration-inhibition curve. Consider `COc1cc(-c2cc3c4c(Cl)cccc4n(C(C)=O)c3nn2)cc(OC)c1OC`, for which the inhibition of growth at 50 µM in the test on THP-1 [1] was 77%; with COLO 205 [2], 59%; in test [3], 66%. Also, in the test with A549 [4], the “growth inhibition (GI)” value was “inactive”. The IC50 with THP-1 [5] came to 13.4 µM; in the test with COLO 205 [6], 17 µM; in [7], 15.7 µM.
As for `CC(=O)n1c2ccccc2c2cc(-c3ccc4ccccc4c3)nnc21`, the figures for the inhibition of growth at 50 µM (in the test with THP-1 [1]; with COLO 205 [2]; in [3]) were 89%, 82% and 81%, respectively. Moreover, the “growth inhibition (GI)” value in the test on A549 [4] was “inactive”. In addition, the IC50 was 8.91 µM against Tubulin, 2.41 µM in the test on THP-1 [5], 5.76 µM with COLO 205 [6] and 4.44 µM in test [7].
For `CC(=O)n1c2ccccc2c2cc(-c3cccc4ccccc34)nnc21`, the inhibition of growth at 50 µM stood at 89% in the test with THP-1 [1], 83% with COLO 205 [2] and 80% in test [3]. For the same molecule, the “growth inhibition (GI)” value in the test with A549 [4] is “inactive”. In addition, the IC50 is 8.97 µM at Tubulin, 2.39 µM in the test with THP-1 [5], 5.74 µM in the test with COLO 205 [6] and 4.36 µM in test [7].
In the case of `CC(=O)n1c2ccccc2c2cc(-c3cccs3)nnc21`, the inhibition of growth at 50 µM in the test on THP-1 [1] is 76%; in the test on COLO 205 [2], 69%; in test [3], 71%; in the test on A549 [4], 10%. The figures for the IC50 (with THP-1 [5]; with COLO 205 [6]; in test [7]) were 4.31 µM, 7.15 µM and 6.17 µM, respectively.
`CC(=O)n1c2cccc(Cl)c2c2cc(-c3ccc4ccccc4c3)nnc21`: the inhibition of growth at 50 µM worked out at 68% with THP-1 [1], 41% with COLO 205 [2], 45% in test [3] and 19% in the test with A549 [4]. The IC50 with THP-1 [5] is 14 µM; in the test on COLO 205 [6], 17.6 µM; in [7], 16.2 µM.
For the molecule `CC(=O)n1c2ccccc2c2cc(-c3ccc[nH]3)nnc21`, the inhibition of growth at 50 µM with THP-1 [1] is 78%; with COLO 205 [2] it was 68%; in test [3] it was 72%; in the test on A549 [4], 12%. The IC50 worked out at 4.28 µM in the test on THP-1 [5], 7.23 µM in the test on COLO 205 [6] and 6.14 µM in [7].
On to `COc1ccc(-c2cc3c4c(Cl)cccc4n(C(C)=O)c3nn2)cc1`, for which the inhibition of growth at 50 µM in the test with THP-1 [1] was determined as 60%; in the test with COLO 205 [2], 39%; in [3], 36%; with A549 [4], 14%. Also, the 50% inhibitory concentration (IC50) in the test with THP-1 [5] came to 14.9 µM; in the test on COLO 205 [6], 18.2 µM; in [7], 16.9 µM.
For `CC(=O)O[C@H]1C(=O)[C@@]2(C)[C@H]([C@H](OC(=O)c3ccccc3)[C@]3(O)C[C@H](OC(=O)[C@H](O)[C@@H](NC(=O)c4ccccc4)c4ccccc4)C(C)=C1C3(C)C)[C@]1(OC(C)=O)CO[C@@H]1C[C@@H]2O` [PACLITAXEL], the result in the test with THP-1 [8] was Active. Besides, the inhibition of growth at 1 µM in the test with A549 [9] came to 70%.
In the case of `COc1ccc(-c2cc3c4ccccc4n(C(C)=O)c3nn2)cc1`, the inhibition of growth at 50 µM turned out to be 81% in the test with THP-1 [1], 72% with COLO 205 [2], 72% in [3] and 10% in the test on A549 [4]. Moreover, the IC50 with THP-1 [5] amounted to 3.45 µM; in the test with COLO 205 [6], 6.63 µM; in test [7], 5.23 µM.
As to `COc1ccc(-c2cc3c4c(Cl)cccc4n(C(C)=O)c3nn2)cc1OC`, the inhibition of growth at 50 µM amounted to 71% with THP-1 [1], 54% in the test with COLO 205 [2] and 49% in [3]. In the test on A549 [4], the “growth inhibition (GI)” value was “inactive”. Moreover, the IC50 in the test with THP-1 [5] stood at 13.8 µM; with COLO 205 [6] it was 17.2 µM; in test [7] it was 15.8 µM.
With `CC(=O)n1c2cccc(Cl)c2c2cc(-c3cccc4ccccc34)nnc21`, the inhibition of growth at 50 µM in the test on THP-1 [1] is 65%; in the test on COLO 205 [2], 40%; in [3] it was 44%; with A549 [4], 18%. In addition, the concentration for half-maximal inhibition (IC50) with THP-1 [5] came out at 14.1 µM; in the test with COLO 205 [6], 18 µM; in test [7], 15.7 µM.
On to `COc1cc(-c2cc3c4ccccc4n(C(C)=O)c3nn2)cc(OC)c1OC`, for which the inhibition of growth at 50 µM worked out at 99% in the test on THP-1 [1], 89% in the test on COLO 205 [2], 86% in test [3] and 20% in the test on A549 [4]. Moreover, the IC50 came to 2.41 µM at Tubulin, 1.13 µM in the test with THP-1 [5], 4.15 µM in the test with COLO 205 [6] and 2.89 µM in test [7]. The outcome with THP-1 [10] was Active.
For `COc1ccc(-c2cc3c4ccccc4n(C(C)=O)c3nn2)cc1OC`, the inhibition of growth at 50 µM with THP-1 [1] worked out at 90%; in the test with COLO 205 [2] it was 82%; in test [3] it was 80%; with A549 [4], 12%. The IC50 amounted to 4.92 µM at Tubulin, 2.33 µM in the test with THP-1 [5], 5.69 µM with COLO 205 [6] and 4.4 µM in [7].
For `COc1cccc2c1C(=O)c1c(O)c3c(c(O)c1C2=O)C[C@@](O)(C(=O)CO)C[C@@H]3O[C@H]1C[C@H](N)[C@H](O)[C@H](C)O1` [DOXORUBICIN HYDROCHLORIDE], the values for the inhibition of growth at 1 µM (in the test with THP-1 [11]; in the test with COLO 205 [12]; in test [13]) were 71%, 72% and 66%, respectively.
On to `CC(=O)n1c2ccccc2c2cc(-c3ccccc3)nnc21`, for which the inhibition of growth at 50 µM was 71% in the test on THP-1 [1], 64% in the test with COLO 205 [2], 66% in test [3] and 10% in the test on A549 [4]. Further, the figures for the IC50 (with THP-1 [5]; with COLO 205 [6]; in test [7]) were 5.75 µM, 8.11 µM and 7.77 µM, respectively.
